# In ChEMBL document CHEMBL1275401, “2'-Deoxy-2'-spirocyclopropylcytidine revisited: a new and selective inhibitor of the hepatitis C virus NS5B polymerase” (J Med Chem, 2010):
# Columns and labels:
# [1] = Cmax in Sprague-Dawley rat at 10 mg/kg, po; format: ADME, organism-based; parameters: dose 10 mg/kg, route oral; settings: in vivo
# Summary of the method: (§1)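 Male Sprague-Dawley rats, three per dose, received a single oral solution in 20% hydroxypropyl-β-cyclodextrin. EDTA blood was collected at 0.5, 1, 2, 4, 7 and 24 h, kept on ice protected from light, and spun at 4 °C within 1 h; plasma was stored at −20 °C. Parent nucleoside was quantified by LC-MS after acetonitrile precipitation (standard curve 5-2000 ng/mL). Noncompartmental analysis.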
# [2] = system: Hepatitis C virus; assay: Antiviral activity against Hepatitis C virus subtype 1b with adaptive mutations of E1202G, T1280I, K1846T […] infected in human HuH7 cells assessed as inhibition of viral replication after 3 days by luciferase assay; format: functional, organism-based, Hepacivirus hominis; settings: genotype 1b, Huh-7, 72 h
# Summary of the method: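 Huh7-Rep cells carrying the genotype 1b subgenomic luciferase reporter replicon (clone ET; adaptive mutations E1202G, T1280I, K1846T). 2500 cells per well were exposed to a nine-point 1/4 serial dilution of compound. Replication was read out as luciferase activity, and EC50 was derived from it. Values are averages of at least four repeats.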
# [3] = Cmax in Sprague-Dawley rat at 60 mg/kg, po; format: ADME, organism-based; parameters: dose 60 mg/kg, route oral; settings: in vivo; summary of the method: as §1
# [4] = AUC (0 to 7 hrs) in Sprague-Dawley rat at 60 mg/kg, po; format: ADME, organism-based; parameters: time < 7 hr, dose 60 mg/kg, route oral; settings: plasma; summary of the method: as §1
# [5] = Cytotoxicity against human MT4 cells expressing LTR-Luc after 3 days by luciferase assay; format: cell-based
# Summary of the method: (§2)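 Huh7 cells stably carrying luciferase under the CMV constitutive promoter, or MT4 cells with luciferase under the HIV LTR promoter, were cultured with or without compound dilutions for 3 days at 37 °C in humidified 5% CO₂. Luciferase activity served as the measure of proliferation, giving the CC₅₀ as 50% inhibition of growth. Values are averages of at least four repeats.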
# [6] = AUC (0 to 7 hrs) in Sprague-Dawley rat at 10 mg/kg, po; format: ADME, organism-based; parameters: time < 7 hr, dose 10 mg/kg, route oral; settings: plasma; summary of the method: as §1
# [7] = Tmax in Sprague-Dawley rat at 60 mg/kg, po; format: ADME, organism-based; parameters: dose 60 mg/kg, route oral; settings: in vivo; summary of the method: as §1
# [8] = Tmax in Sprague-Dawley rat at 10 mg/kg, po; format: ADME, organism-based; parameters: dose 10 mg/kg, route oral; settings: in vivo; summary of the method: as §1
# [9] = Cytotoxicity against human HuH7 cells expressing CMV-Luc after 3 days by luciferase assay; format: cell-based, Huh-7; summary of the method: as §2
# [10] = Tmax in Beagle dog at 15 mg/kg, po; format: ADME, organism-based, Canis lupus familiaris; parameters: dose 15 mg/kg, route oral; settings: in vivo
# Summary of the method: (§3)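 Single oral dose given as a solution in 20% hydroxypropyl-β-cyclodextrin to Beagle dogs, three per dose. Blood was taken on EDTA at 0.5, 1, 2, 4, 6, 8, 24 and 48 h, kept on ice away from light, and centrifuged at 4 °C within 1 h; plasma was stored at −20 °C. Analyte was protein-precipitated with acetonitrile and measured by LC-MS (LOQ ≥5.00 ng/mL). Noncompartmental parameters.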
# [11] = Cmax in Sprague-Dawley rat at 90 mg/kg, po; format: ADME, organism-based; parameters: dose 90 mg/kg, route oral; settings: in vivo; summary of the method: as §1
# [12] = Cmax in Sprague-Dawley rat at 15 mg/kg, po; format: ADME, organism-based; parameters: dose 15 mg/kg, route oral; settings: in vivo; summary of the method: as §1
# [13] = AUC (0 to 7 hrs) in Sprague-Dawley rat at 15 mg/kg, po; format: ADME, organism-based; parameters: time < 7 hr, dose 15 mg/kg, route oral; settings: plasma; summary of the method: as §1
# [14] = AUC (0 to 24 hrs) in Beagle dog at 75 mg/kg, po; format: ADME, organism-based, Canis lupus familiaris; parameters: time < 24 hr, dose 75 mg/kg, route oral; settings: plasma; summary of the method: as §3
# [15] = Cmax in Beagle dog at 15 mg/kg, po; format: ADME, organism-based, Canis lupus familiaris; parameters: dose 15 mg/kg, route oral; settings: in vivo; summary of the method: as §3
# [16] = Cmax in Beagle dog at 75 mg/kg, po; format: ADME, organism-based, Canis lupus familiaris; parameters: dose 75 mg/kg, route oral; settings: in vivo; summary of the method: as §3
# [17] = AUC (0 to 24 hrs) in Sprague-Dawley rat at 90 mg/kg, po; format: ADME, organism-based; parameters: time < 24 hr, dose 90 mg/kg, route oral; settings: plasma; summary of the method: as §1
# [18] = Tmax in Beagle dog at 75 mg/kg, po; format: ADME, organism-based, Canis lupus familiaris; parameters: dose 75 mg/kg, route oral; settings: in vivo; summary of the method: as §3
# [19] = Tmax in Sprague-Dawley rat at 90 mg/kg, po; format: ADME, organism-based; parameters: dose 90 mg/kg, route oral; settings: in vivo; summary of the method: as §1
# [20] = Tmax in Sprague-Dawley rat at 15 mg/kg, po; format: ADME, organism-based; parameters: dose 15 mg/kg, route oral; settings: in vivo; summary of the method: as §1
# [21] = AUC (0 to 24 hrs) in Beagle dog at 15 mg/kg, po; format: ADME, organism-based, Canis lupus familiaris; parameters: time < 24 hr, dose 15 mg/kg, route oral; settings: plasma; summary of the method: as §3
SMILES,Cmax [1],EC50 [2],CC50 at 72 h [5],AUC(0-t) at 7 h [6],Tmax [8],CC50 at 72 h [9],other results
Nc1ccn([C@@H]2O[C@H](CO)[C@@H](O)C23CC3)c(=O)n1,85 ng/mL,7.3 µM,> 98.4 µM,248 ng·h/mL,1 h,> 98.4 µM,Cmax [3]: 527 ng/mL; AUC(0-t) at 7 h [4]: 1640 ng·h/mL; Tmax [7]: 1.3 h
CC(C)C(=O)O[C@@H]1[C@@H](CO)O[C@@H](n2ccc(N)nc2=O)C12CC2,184 ng/mL,42.8 µM,> 98.4 µM,2620 ng·h/mL,0.7 h,> 98.4 µM,
CC(C)C(=O)OC[C@H]1O[C@@H](n2ccc(N)nc2=O)C2(CC2)[C@@H]1OC(=O)C(C)C,,20.3 µM,> 98.4 µM,,,> 98.4 µM,Tmax [10]: 1.5 h; Cmax [11]: 11400 ng/mL; Cmax [12]: 2390 ng/mL; AUC(0-t) at 7 h [13]: 7220 ng·h/mL; AUC(0-t) at 24 h [14]: 204000 ng·h/mL; Cmax [15]: 6300 ng/mL; Cmax [16]: 42800 ng/mL; AUC(0-t) at 24 h [17]: 40000 ng·h/mL; Tmax [18]: 1.3 h; Tmax [19]: 0.7 h; Tmax [20]: 0.8 h; AUC(0-t) at 24 h [21]: 37000 ng·h/mL
C[C@@]1(F)[C@H](O)[C@@H](CO)O[C@H]1n1ccc(N)nc1=O,,1.9 µM,> 98.4 µM,,,> 98.4 µM,
C[C@@]1(O)[C@H](O)[C@@H](CO)O[C@H]1n1ccc(N)nc1=O,,4.6 µM,> 98.4 µM,,,> 98.4 µM,
[N-]=[N+]=N[C@]1(CO)O[C@@H](n2ccc(N)nc2=O)[C@H](O)[C@@H]1O [4'-AZIDOCYTIDINE],,4.3 µM,> 98.4 µM,,,> 98.4 µM,
